Paper PMC8600646 (ACS Omega, 2021)
Values after ≈ are worked out from the molar mass of the structure shown. Values joined by “and” are separate entries in the source; they are usually repeats but may differ in a detail not shown here. Equal entries are not always repeated. Where two headings read alike, the source gives them in different places.

Legend:
[1] = cited from earlier work
[2] = Linear sweep voltammetry with rotating disk electrode; type: physicochemical; conditions: for Dox (LSV): oxidized species
[3] = Electrochemical impedance spectroscopy; type: physicochemical
How it was run: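 Glassy carbon rotating disk (5 mm; 0.196 cm2) with Ag/AgCl reference and Pt wire counter; polished as for CV. Solutions hold 1 mM reduced radical plus 1 mM oxidised form, made by bulk electrolysis at 0.75 V vs Ag/AgCl for 5–10 h. Run at open-circuit potential, 2500 rpm, 10 mV amplitude, 0.5–100000 Hz. Rct comes from a Nyquist fit, then j0, then k0 assuming α = 0.5.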

[4] = cited from earlier work; for Dred, previously reported: aqueous solution
[5] = Hydraulic radius calculated with the Stokes-Einstein equation; type: physicochemical; conditions: from Dred CV, 298K
How it was run: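 Stokes–Einstein estimate that uses Dred from the CV fits, the measured solution viscosity and T = 298 K. Viscosities come from a concentric-cylinder rotational rheometer (KCl-based solutions) or a calibrated Ubbelohde glass viscometer (1 M H2SO4 and 15 wt % proline).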

[6] = Cyclic voltammetry; type: physicochemical; conditions: for Dred (CV): 1 mM; for Dox (CV): oxidized species
How it was run: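 Three-electrode cell: 3 mm glassy carbon working electrode (0.0707 cm2), Ag/AgCl in 3 M KCl reference, Pt wire counter. Electrode polished with 0.05 μm alumina and rinsed with water and methanol. Nitroxide starts at 1 mM; hydrotrope electrolytes readjusted to pH 7.0 (HCl) or, for the disulfonate, to about 0 (H2SO4). Triplicate CVs at 0.001–1 V/s, three cycles per rate.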

[7] = for 3,4-dimethylbenzenesulfonate; cited from earlier work
[8] = Viscosity measurements of hydrotrope solutions; type: physicochemical; conditions: 20 wt % hydrotrope in 1 M KCl, rotational rheometer
How it was run: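 Rotational rheometer with concentric cylinder geometry over shear rates of 10 to 100/s. Solutions tested: 1 M KCl, 20 wt % NaXS and 20 wt % NapTS.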

With `Oc1ccc(O)cc1` [hydroquinone, benzene-1,4-diol, reference compound] as the compound, how does the solubility ([1]; deionized water, 4.0 M urea) read?
The solubility was 1500 mM (≈ 165 mg/mL).

What does the source list for `CC1(C)CC(O)CC(C)(C)N1[O]` [4-OH-TEMPO, 4-OH-TEMPO free radical]?
Dred (LSV) ([2]; 1 M KCl, no hydrotrope): 10.53 × 10^–6 cm^2/s; standard rate constant k0 (LSV) ([2]; 1 M KCl, no hydrotrope): 0.09 ± 0.07 cm/s; Dred (LSV) ([2]; 20 wt % NaXS in 1 M KCl): 6.63 × 10^–6 cm^2/s; standard rate constant k0 (LSV) ([2]; 20 wt % NaXS in 1 M KCl): 0.12 ± 0.11 cm/s; Dred (LSV) ([2]; 20 wt % NapTS in 1 M KCl): 8.53 × 10^–6 cm^2/s; standard rate constant k0 (LSV) ([2]; 20 wt % NapTS in 1 M KCl): 0.32 ± 0.33 cm/s; Dox (LSV) ([2]; 1 M KCl, no hydrotrope): 6.03 × 10^–6 cm^2/s; Dox (LSV) ([2]; 20 wt % NaXS in 1 M KCl): 3.76 × 10^–6 cm^2/s; Dox (LSV) ([2]; 20 wt % NapTS in 1 M KCl): 4.40 × 10^–6 cm^2/s; standard rate constant k0 (EIS) ([3]; 1 M KCl, no hydrotrope): 0.08 ± 0.00 cm/s; standard rate constant k0 (EIS) ([3]; 20 wt % NaXS in 1 M KCl): 0.29 ± 0.11 cm/s; standard rate constant k0 (EIS) ([3]; 20 wt % NapTS in 1 M KCl): 0.12 ± 0.01 cm/s; Dred, previously reported ([4]; ref 11): 29.5 × 10^–6 cm^2/s; Dred, previously reported ([4]; ref 42): 7.7 × 10^–6 cm^2/s; formal reduction potential E0' ([4]; circumneutral pH): 0.59 V vs Ag/AgCl; hydraulic radius ([5]; 20 wt % NaXS): 3.7 Å; hydraulic radius ([5]; 20 wt % NapTS): 2.7 Å; hydraulic radius ([5]; no hydrotrope (1 M KCl)): 3.3 Å; formal reduction potential E0' ([6]; 1 M KCl, no hydrotrope): 0.59 ± 0.00 V vs Ag/AgCl and 0.59 V vs Ag/AgCl; Dred (CV) ([6]; 1 M KCl, no hydrotrope): 7.00 ± 0.24 × 10^–6 cm^2/s; standard rate constant k0 (CV) ([6]; 1 M KCl, no hydrotrope, glassy carbon electrode): 0.35 ± 0.14 cm/s; standard rate constant k0 (CV) ([6]; 20 wt % NaXS in 1 M KCl): 0.48 ± 0.19 cm/s; Dred (CV) ([6]; 20 wt % NaXS in 1 M KCl): 3.33 ± 0.04 × 10^–6 cm^2/s; formal reduction potential E0' ([6]; 20 wt % NaXS in 1 M KCl, vs Ag/AgCl): 0.59 ± 0.01 V; standard rate constant k0 (CV) ([6]; 20 wt % NapTS in 1 M KCl): 0.95 ± 0.07 cm/s; Dred (CV) ([6]; 20 wt % NapTS in 1 M KCl): 4.27 ± 0.14 × 10^–6 cm^2/s; formal reduction potential E0' ([6]; 20 wt % NapTS in 1 M KCl, vs Ag/AgCl): 0.59 ± 0.00 V; standard rate constant k0 (CV) ([6]; 20 wt % urea in 1 M KCl): 0.78 ± 0.16 cm/s; Dred (CV) ([6]; 20 wt % urea in 1 M KCl): 5.90 ± 0.07 × 10^–6 cm^2/s; formal reduction potential E0' ([6]; 20 wt % urea in 1 M KCl, vs Ag/AgCl): 0.59 ± 0.00 V; Dox (CV) ([6]; 1 M KCl, no hydrotrope): 6.82 ± 0.32 × 10^–6 cm^2/s; Dox (CV) ([6]; 20 wt % NaXS in 1 M KCl): 3.50 ± 0.11 × 10^–6 cm^2/s; Dox (CV) ([6]; 20 wt % NapTS in 1 M KCl): 4.92 ± 0.15 × 10^–6 cm^2/s; Dox (CV) ([6]; 20 wt % urea in 1 M KCl): 5.55 ± 0.12 × 10^–6 cm^2/s

With sodium xylenesulfonate [NaXS] as the compound, how does the pKA [7] read?
The pKA was 10.36.

What about the viscosity of solution [8] of the same compound?
The viscosity of solution was 1.8 × 10^–3 Pa·s.

With `Cc1cc2nc3c(=O)[nH]c(=O)nc-3n(C[C@H](O)[C@H](O)[C@H](O)COP(=O)(O)O)c2cc1C` [FMN, riboflavin-5′-monophosphate] as the compound, how does the aqueous solubility ([1]; 1.0 M KOH, no hydrotrope) read?
The aqueous solubility was 100 mM (≈ 45.6 mg/mL).
